4 compounds from ChEMBL document CHEMBL1156371, “New polyoxygenated briarane diterpenoids, briaexcavatolides O-R, from the gorgonian Briareum excavatum” (2001) can be followed below.

Common to all, as to format: functional
The subject of one test is P388. The test is described as follows: Cytotoxicity against mouse P388 cells by MTT assay. In outline:
(§1)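 Colorimetric read-out using a modified MTT [3-(4,5-dimethylthiazol-2-yl)-2,5-diphenyltetrazolium bromide] method, following previously described procedures.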
Background: Tetrazolium assays rely on reduction of a dye to a coloured formazan, in cell work by metabolically active cells.

Another test concerns HT-29. The test is described as follows: Cytotoxicity against human HT-29 cells by MTT assay. In short, it runs like this: as §1
The test system of the next test is A549. As to the kind of experiment: Cytotoxicity against human A549 cells by MTT assay. In short, it runs like this:
as §1

Setting [1] is: read-out: ED50 (the source's name).

≈ marks a conversion by molar mass, not a printed value. Calls of active or inactive are those of the source. No cut-off for these calls is given here.

For `CCCC(=O)O[C@@H]1/C(C)=C\[C@@H]2OC(=O)[C@@]3(C)O[C@]23[C@@H](OC(C)=O)[C@H]2[C@@H](C)[C@@H](O)C[C@H](OC(C)=O)[C@]2(C)[C@@H](OC(C)=O)[C@H]1O` [BRIAEXCAVATOLIDE P], the values for the EC50 in the test on P388 (setting [1]), in the test on HT-29 (setting [1]) and in the test with A549 (setting [1]) were 0.9 µg/mL (≈ 1.47 µM), 3.1 µg/mL (≈ 5.08 µM) and 4.8 µg/mL (≈ 7.86 µM), respectively.
For the compound `CCCC(=O)O[C@@H]1/C(C)=C\[C@@H]2OC(=O)[C@@]3(C)O[C@]23[C@@H](OC(C)=O)[C@H]2[C@@H](C)[C@@H](O)C[C@H](OC(C)=O)[C@]2(C)[C@@H](O)[C@H]1OC(C)=O`, the result with P388, in the test with HT-29 and with A549 was inactive.
As for `CCCCCCCC(=O)O[C@H]1C[C@H](OC(C)=O)[C@@]2(C)[C@H]([C@H]1C)[C@H](OC(C)=O)[C@]13O[C@]1(C)C(=O)O[C@H]3/C=C(/C)C[C@H](OC(=O)CCC)[C@@H]2OC(C)=O`, the outcome in the test on P388, with HT-29 and in the test with A549 was inactive.
As to `CCCC(=O)O[C@@H]1/C(C)=C\[C@@H]2OC(=O)[C@@]3(C)O[C@]23[C@@H](OC(C)=O)[C@H]2[C@@H](C)[C@@H](OC(C)=O)C[C@H](OC(C)=O)[C@]2(C)[C@@H](OC(C)=O)[C@H]1O`, the result with P388, in the test on HT-29 and in the test with A549 was inactive.
